Reference: article PMC11516114 (Protein Science : A Publication of the Protein Society, 2024)
Where two headings read alike, the source gives them in different places.

Columns and labels:
[1] = biological target: T1, wild-type HIF-2α PAS-B (Homo sapiens, UniProt Q99814); experiment: Isothermal titration calorimetry; type: binding
How it was run: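 Human HIF-2α PAS-B (residues 240–350), expressed with a cleavable His6-Gβ1 tag, purified by Ni2+ affinity, TEV cleavage, a second Ni2+ pass and size exclusion. ITC run at 25°C with protein (250–300 μM) titrated into 20 μM test compound: 25 injections, 250 s spacing, 350 rpm. Protein-into-buffer heats were subtracted.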

[2] = biological target: T1, wild-type HIF-2α PAS-B; conditions: previously measured, ref Key et al. [2009]; cited from earlier work

T1 sequence (Q99814 240-350): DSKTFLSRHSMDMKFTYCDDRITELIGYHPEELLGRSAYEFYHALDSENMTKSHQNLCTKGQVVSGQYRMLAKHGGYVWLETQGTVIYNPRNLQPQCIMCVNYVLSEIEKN

| Kd [1] [µM] | Structure (SMILES) | Kd [2] [µM] |
| --- | --- | --- |
| 0.6 ± 0.06 | O=[N+]([O-])c1cc(C(F)(F)F)ccc1NCc1ccsc1 [THS-017, 2‐nitro‐N‐[(thiophen‐3‐yl)methyl]‐4‐(trifluoromethyl)aniline] | 0.59 ± 0.05 |
| 1.35 ± 0.11 | O=[N+]([O-])c1cc(C(F)(F)F)ccc1NCc1ccco1 [THS-020, N‐[(furan‐2‐yl)methyl]‐2‐nitro‐4‐(trifluoromethyl)aniline] | 1.5 ± 0.7 |
